Source: ChEMBL document CHEMBL3853318, “Structure-Based Optimization of Potent, Selective, and Orally Bioavailable CDK8 Inhibitors Discovered by High-Throughput Screening” (J Med Chem, 2016)
Converted amounts (≈) assume the structure as drawn. The source made the active and inactive calls. The rule behind the calls is not given here.

Tests used:
[1] = Fraction unbound in Beagle dog plasma at 0.2 mg/kg, iv as bolus dose or 0.5 mg/kg, po via gavage measured over 48 hrs; type: ADME, organism-based, Canis lupus familiaris
[2] = Half life in NMRI mouse at 0.2 mg/kg, iv as bolus dose or 0.5 mg/kg, po via gavage; type: ADME, organism-based; conditions: in vivo
[3] = Plasma clearance in Wistar rat at 0.2 mg/kg, iv as bolus dose or 0.5 mg/kg, po via gavage measured over 6 hrs; type: ADME, organism-based
[4] = biological target: T1, Cyclin-dependent kinase 8 (Homo sapiens, UniProt P49336); assay: Inhibition of CDK8 in human LS174T cells expressing beta-catenin mutant assessed as suppression of WNT pathway by luciferase reporter gene assay; type: cell-based
Target sequence in this assay (P49336 whole entry, looked up, stated change not applied): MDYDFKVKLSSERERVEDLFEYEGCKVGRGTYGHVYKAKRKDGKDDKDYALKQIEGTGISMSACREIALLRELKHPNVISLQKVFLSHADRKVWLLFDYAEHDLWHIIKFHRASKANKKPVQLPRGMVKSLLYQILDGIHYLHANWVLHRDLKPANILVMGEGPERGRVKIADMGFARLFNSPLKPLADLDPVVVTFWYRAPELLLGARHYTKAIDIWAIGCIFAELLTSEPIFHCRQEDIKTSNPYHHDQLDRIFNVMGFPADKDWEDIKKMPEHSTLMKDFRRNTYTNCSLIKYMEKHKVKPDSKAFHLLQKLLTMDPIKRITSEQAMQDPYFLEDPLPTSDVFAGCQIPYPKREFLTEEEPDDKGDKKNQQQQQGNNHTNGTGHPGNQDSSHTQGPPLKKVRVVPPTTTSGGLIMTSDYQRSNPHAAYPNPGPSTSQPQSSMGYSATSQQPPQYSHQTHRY

[5] = Intrinsic clearance in human liver microsomes at 1 uM preincubated for 5 mins followed by NADPH addition measured after 5 to 30 mins by LC-MS/MS analysis; type: ADME; conditions: read-out: CLH
Mus musculus [6] = assay: Toxicity in NCr athymic mouse xenografted with human SW620 cells assessed as drug tolerance at 100 mg/kg, po qd administered for 16 days; type: organism-based, SW-620; conditions: in vivo, 384 h
Summary of the method: (§1)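 Female NCr athymic mice bearing SW620 colorectal xenografts received oral treatment for 16 days. Body weights were recorded and expressed as % of day 0 values.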

[7] = Half life in Beagle dog at 0.2 mg/kg, iv as bolus dose or 0.5 mg/kg, po via gavage; type: ADME, organism-based, Canis lupus familiaris; conditions: in vivo
[8] = Fraction unbound in Wistar rat plasma at 0.2 mg/kg, iv as bolus dose or 0.5 mg/kg, po via gavage measured over 6 hrs; type: ADME, organism-based
[9] = biological target: T1, Cyclin-dependent kinase 8; assay: Inhibition of CDK8 in human PA1 cells assessed as suppression of WNT3a ligand-induced WNT pathway by luciferase reporter gene assay; type: cell-based, PA-1
Target sequence in this assay (P49336 whole entry): as the sequence (P49336 whole entry, looked up, stated change not applied) above

[10] = Antitumor activity against human SW620 cells xenografted in NCr athymic mouse assessed as tumor growth inhibition at 50 mg/kg, po bid administered for 16 days relative to control; type: functional, SW-620
Summary of the method: (§2)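 Female NCr athymic mice bearing SW620 human colorectal carcinoma xenografts were dosed orally for 16 days. Growth inhibition was expressed as T/C ratio based on final tumor weights versus vehicle controls.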

[11] = Plasma clearance in Beagle dog at 0.2 mg/kg, iv as bolus dose or 0.5 mg/kg, po via gavage measured over 48 hrs; type: ADME, organism-based, Canis lupus familiaris
[12] = biological target: T1, Cyclin-dependent kinase 8; assay: Inhibition of CDK8 in human SW620 cells assessed as decrease in STAT1 phosphorylation at Ser727; type: cell-based, SW-620
Target sequence in this assay (P49336 whole entry): as the sequence (P49336 whole entry, looked up, stated change not applied) above

CDK8/Cyclin C = CDK8/Cyclin C (Homo sapiens, UniProt P49336); assay: Inhibition of Alexa647 tracer binding to full length recombinant human His-tagged CDK8/cyclin C expressed in Baculovirus expression system preincubated for 20 mins followed by tracer addition and incubated in dark for 60 mins by FRET-based Lanthascreen assay
hERG (KCNH2) = hERG (KCNH2) (Homo sapiens, UniProt Q12809); assay: Inhibition of human ERG at 10 uM relative to control
[13] = biological target: T1, Cyclin-dependent kinase 8; assay: Inhibition of CDK8 in human 7dF3 cells preincubated for 2 hrs followed by beta-oestradiol addition measured after 24 hrs by luciferase reporter gene assay; type: cell-based
Target sequence in this assay (P49336 whole entry): as the sequence (P49336 whole entry, looked up, stated change not applied) above

[14] = Thermodynamic solubility of the compound in PBS at pH 7.4; type: physicochemical; conditions: read-out: Therm_solubility
[15] = Oral bioavailability in Wistar rat at 0.5 mg/kg via gavage measured over 6 hrs; type: ADME, organism-based; conditions: in vivo
[16] = Efflux ratio of permeability in human Caco2 cells at 1 uM after 2 hrs by Transwell assay; type: ADME, cell-based; conditions: Caco-2
Mus musculus [17] = assay: In vivo inhibition of CDK8-mediated STAT1 phosphorylation at Ser727 in human SW620 cells xenografted in NCr athymic mouse at 100 mg/kg, po qd administered for 16 days measured 2 to 24 hrs post last dose by immunoassay; type: functional, organism-based; conditions: SW-620
Summary of the method: (§3)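 SW620 xenografts in female NCr athymic mice were dosed orally for 16 days. Phospho-STAT1 Ser727 was measured by Luminex immunoassay, normalized to total STAT1 and expressed as % of vehicle controls at each time point (2 h to 24 h after dosing).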

[18] = Volume of distribution at steady state in Wistar rat at 0.2 mg/kg, iv as bolus dose or 0.5 mg/kg, po via gavage measured over 6 hrs; type: ADME, organism-based; conditions: in vivo, read-out: Vdss
Mus musculus [19] = assay: Toxicity in NCr athymic mouse xenografted with human SW620 cells assessed as effect on body weight at 100 mg/kg, po qd administered for 16 days; type: organism-based, SW-620; conditions: in vivo, 384 h; summary of the method: as §1
Mus musculus [20] = assay: Toxicity in NCr athymic mouse xenografted with human SW620 cells assessed as drug tolerance at 50 mg/kg, po bid administered for 16 days; type: organism-based, SW-620; conditions: in vivo, 384 h; summary of the method: as §1
[21] = Half life in Wistar rat at 0.2 mg/kg, iv as bolus dose or 0.5 mg/kg, po via gavage; type: ADME, organism-based; conditions: in vivo
[22] = Intrinsic clearance in mouse liver microsomes at 1 uM preincubated for 5 mins followed by NADPH addition measured after 5 to 30 mins by LC-MS/MS analysis; type: ADME; conditions: read-out: CLH
[23] = Plasma clearance in NMRI mouse at 0.2 mg/kg, iv as bolus dose or 0.5 mg/kg, po via gavage measured over 6 hrs relative to hepatic blood flow; type: ADME, organism-based, Liver; conditions: in vivo
[24] = Volume of distribution at steady state in NMRI mouse at 0.2 mg/kg, iv as bolus dose or 0.5 mg/kg, po via gavage measured over 6 hrs; type: ADME, organism-based; conditions: in vivo, read-out: Vdss
[25] = Inhibition of CYP450 (unknown origin); type: ADME, Homo sapiens
[26] = Intrinsic clearance in rat liver microsomes at 1 uM preincubated for 5 mins followed by NADPH addition measured after 5 to 30 mins by LC-MS/MS analysis; type: ADME; conditions: read-out: CLH
[27] = Fraction unbound in NMRI mouse plasma at 0.2 mg/kg, iv as bolus dose or 0.5 mg/kg, po via gavage measured over 6 hrs; type: ADME, organism-based
[28] = Kinetic solubility of the compound; type: physicochemical; conditions: read-out: Kinetic_solubility
[29] = biological target: Sodium-dependent dopamine transporter (Homo sapiens, UniProt Q01959); assay: Displacement of [3H]BTCP from human recombinant dopamine transporter expressed in CHO cells after 120 mins by scintillation counting method; type: cell-based
[30] = Thermodynamic solubility of the compound in FaSSIF at pH 6.5; type: physicochemical; conditions: read-out: Therm_solubility
[31] = Oral bioavailability in Beagle dog at 0.5 mg/kg via gavage measured over 48 hrs; type: ADME, organism-based, Canis lupus familiaris; conditions: in vivo
Mus musculus [32] = assay: Toxicity in NCr athymic mouse xenografted with human SW620 cells assessed as body weight loss at 50 mg/kg, po bid administered for 16 days; type: organism-based, SW-620; conditions: in vivo, 384 h; summary of the method: as §1
[33] = Oral bioavailability in NMRI mouse at 0.5 mg/kg via gavage measured over 6 hrs measured over 6 hrs; type: ADME, organism-based; conditions: in vivo
Mus musculus [34] = assay: In vivo inhibition of CDK8-mediated STAT1 phosphorylation at Ser727 in human SW620 cells xenografted in NCr athymic mouse at 50 mg/kg, po bid administered for 16 days measured 2 to 24 hrs post last dose by immunoassay; type: functional, organism-based; conditions: SW-620; summary of the method: as §3
[35] = Antitumor activity against human SW620 cells xenografted in NCr athymic mouse assessed as tumor growth inhibition at 100 mg/kg, po qd administered for 16 days relative to control; type: functional, SW-620; summary of the method: as §2
[36] = biological target: Glycogen synthase kinase-3 alpha (Homo sapiens) (UniProt P49840); assay: Inhibition of GSK-3alpha (unknown origin) at 1 uM relative to control
[37] = Plasma clearance in Wistar rat at 0.2 mg/kg, iv as bolus dose or 0.5 mg/kg, po via gavage measured over 6 hrs relative to hepatic blood flow; type: ADME, organism-based, Liver; conditions: in vivo
[38] = Plasma clearance in Beagle dog at 0.2 mg/kg, iv as bolus dose or 0.5 mg/kg, po via gavage measured over 48 hrs relative to hepatic blood flow; type: ADME, organism-based, Canis lupus familiaris, Liver; conditions: in vivo
[39] = biological target: T1, Cyclin-dependent kinase 8; assay: Inhibition of CDK8 in human COLO205 cells expressing APC mutant assessed as suppression of WNT pathway by luciferase reporter gene assay; type: cell-based; conditions: colo 205
Target sequence in this assay (P49336 whole entry, looked up, stated change not applied): as above

[40] = Volume of distribution at steady state in Beagle dog at 0.2 mg/kg, iv as bolus dose or 0.5 mg/kg, po via gavage measured over 48 hrs; type: ADME, organism-based, Canis lupus familiaris; conditions: in vivo, read-out: Vdss
[41] = Apparent permeability from apical to basolateral side in human Caco2 cells at 1 uM after 2 hrs by Transwell assay; type: ADME, cell-based; conditions: Caco-2
[42] = Thermodynamic solubility of the compound in FeSSIF at pH 5; type: physicochemical; conditions: read-out: Therm_solubility
[43] = Plasma clearance in NMRI mouse at 0.2 mg/kg, iv as bolus dose or 0.5 mg/kg, po via gavage measured over 6 hrs; type: ADME, organism-based

Chain of CDK8/Cyclin C (P49336 whole entry): as the sequence (P49336 whole entry, looked up, stated change not applied) above
Chain of CDK8/Cyclin C (P24863 whole entry, further chain): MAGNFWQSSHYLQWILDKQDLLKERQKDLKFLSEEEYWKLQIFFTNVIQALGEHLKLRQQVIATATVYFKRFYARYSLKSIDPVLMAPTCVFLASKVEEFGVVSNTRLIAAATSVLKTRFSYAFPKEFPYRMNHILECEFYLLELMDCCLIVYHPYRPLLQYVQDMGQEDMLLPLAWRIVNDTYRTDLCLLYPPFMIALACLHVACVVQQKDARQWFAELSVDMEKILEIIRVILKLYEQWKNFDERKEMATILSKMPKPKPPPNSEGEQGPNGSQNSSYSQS
Chain of Glycogen synthase kinase-3 alpha (Homo sapiens) (P49840 2-483 limits assumed): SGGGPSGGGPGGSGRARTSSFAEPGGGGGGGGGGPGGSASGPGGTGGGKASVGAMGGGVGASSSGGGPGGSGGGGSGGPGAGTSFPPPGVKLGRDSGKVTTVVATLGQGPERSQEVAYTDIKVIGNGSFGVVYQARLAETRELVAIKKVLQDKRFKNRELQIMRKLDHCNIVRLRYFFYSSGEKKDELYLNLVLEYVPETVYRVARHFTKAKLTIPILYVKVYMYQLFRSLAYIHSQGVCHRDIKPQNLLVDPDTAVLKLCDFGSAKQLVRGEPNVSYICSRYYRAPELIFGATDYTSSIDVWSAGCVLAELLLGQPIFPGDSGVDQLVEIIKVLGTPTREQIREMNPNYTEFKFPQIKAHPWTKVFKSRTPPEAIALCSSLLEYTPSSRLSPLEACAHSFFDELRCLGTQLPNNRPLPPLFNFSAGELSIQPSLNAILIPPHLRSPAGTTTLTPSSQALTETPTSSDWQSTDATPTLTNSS
Chain of Sodium-dependent dopamine transporter (Q01959 whole entry): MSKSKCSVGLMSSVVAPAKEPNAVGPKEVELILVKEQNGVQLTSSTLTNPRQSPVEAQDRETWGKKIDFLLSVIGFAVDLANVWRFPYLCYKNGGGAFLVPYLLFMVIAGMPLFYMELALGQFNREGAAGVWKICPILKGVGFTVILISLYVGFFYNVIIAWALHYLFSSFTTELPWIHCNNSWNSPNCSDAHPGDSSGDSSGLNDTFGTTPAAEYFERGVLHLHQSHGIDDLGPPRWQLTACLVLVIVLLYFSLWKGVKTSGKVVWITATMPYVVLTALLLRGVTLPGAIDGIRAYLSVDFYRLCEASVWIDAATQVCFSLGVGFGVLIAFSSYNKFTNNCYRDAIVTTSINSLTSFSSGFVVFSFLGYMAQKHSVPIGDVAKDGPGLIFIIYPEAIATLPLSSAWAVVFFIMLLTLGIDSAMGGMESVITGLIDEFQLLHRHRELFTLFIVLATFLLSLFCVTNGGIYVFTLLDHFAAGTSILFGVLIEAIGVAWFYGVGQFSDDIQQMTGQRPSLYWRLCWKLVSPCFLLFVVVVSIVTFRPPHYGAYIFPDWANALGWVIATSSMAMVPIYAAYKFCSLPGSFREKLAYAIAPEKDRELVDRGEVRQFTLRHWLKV
Chain of hERG (KCNH2) (Q12809 whole entry): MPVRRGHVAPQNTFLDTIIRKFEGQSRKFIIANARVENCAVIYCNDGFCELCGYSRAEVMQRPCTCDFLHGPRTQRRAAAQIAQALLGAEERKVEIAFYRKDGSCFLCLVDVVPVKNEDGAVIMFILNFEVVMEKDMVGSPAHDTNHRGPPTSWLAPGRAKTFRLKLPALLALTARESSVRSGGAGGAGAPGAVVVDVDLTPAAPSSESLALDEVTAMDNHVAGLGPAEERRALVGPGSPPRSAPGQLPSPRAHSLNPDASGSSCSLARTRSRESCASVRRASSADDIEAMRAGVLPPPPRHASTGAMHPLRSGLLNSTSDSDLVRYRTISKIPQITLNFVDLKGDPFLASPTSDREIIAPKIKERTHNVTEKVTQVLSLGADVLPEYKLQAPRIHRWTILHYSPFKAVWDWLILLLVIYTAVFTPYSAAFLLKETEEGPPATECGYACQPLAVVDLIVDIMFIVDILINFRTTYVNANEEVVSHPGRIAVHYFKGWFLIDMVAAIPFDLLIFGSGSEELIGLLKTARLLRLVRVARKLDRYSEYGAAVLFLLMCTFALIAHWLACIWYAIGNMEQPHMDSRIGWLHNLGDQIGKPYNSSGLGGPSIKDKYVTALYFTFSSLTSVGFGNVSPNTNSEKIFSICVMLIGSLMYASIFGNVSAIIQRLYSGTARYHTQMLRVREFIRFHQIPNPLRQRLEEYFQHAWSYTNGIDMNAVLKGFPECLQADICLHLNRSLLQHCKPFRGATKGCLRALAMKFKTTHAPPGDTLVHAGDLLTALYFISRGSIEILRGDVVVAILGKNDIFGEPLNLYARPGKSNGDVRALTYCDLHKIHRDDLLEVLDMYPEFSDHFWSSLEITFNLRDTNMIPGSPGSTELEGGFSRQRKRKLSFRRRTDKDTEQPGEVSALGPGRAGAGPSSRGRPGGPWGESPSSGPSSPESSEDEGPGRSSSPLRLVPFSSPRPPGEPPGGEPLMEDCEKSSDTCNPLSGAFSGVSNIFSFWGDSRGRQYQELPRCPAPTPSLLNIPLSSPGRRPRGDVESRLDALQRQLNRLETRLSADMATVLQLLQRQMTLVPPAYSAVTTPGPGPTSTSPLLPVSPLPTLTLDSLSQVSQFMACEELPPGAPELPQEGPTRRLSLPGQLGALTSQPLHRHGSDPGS

## Cc1n[nH]c2ncc(C(=O)N3CCC[C@H]3c3ccc(Cl)cc3)cc12
[1]
  fraction unbound at 48 h: 0.5
[2]
  half-life: 27 min
[3]
  clearance: 25 mL/min/kg
[4]
  IC50: 32 nM
[5]
  microsomal CLint at 1 µM: 45 µL/min/mg
Mus musculus [6]
  Activity: Non-Toxic
[7]
  half-life: 49.8 min
[8]
  fraction unbound at 6 h: 0.19
[9]
  IC50: 52 nM
[10]
  T/C: 49%
[11]
  clearance: 22.5 mL/min/kg
[12]
  IC50: 8 nM
CDK8/Cyclin C
  IC50: 2.6 nM
hERG (KCNH2)
  inhibition at 10 µM: 18%
[13]
  IC50: 6.5 nM
[14]
  solubility thermodynamic: 399 µg/mL (≈ 1170 µM)
[15]
  bioavailability: 66%
[16]
  efflux ratio at 2 h, 1 µM: 1.5
Mus musculus [17]
  inhibition: Active
[18]
  Vd: 1.62 L/kg
Mus musculus [19]
  Activity: Non-Toxic
Mus musculus [20]
  Activity: Non-Toxic
[21]
  half-life: 51.6 min
[22]
  microsomal CLint at 1 µM: < 10 µL/min/mg
[23]
  CL: 22.5%
[24]
  Vd: 0.59 L/kg
[25]
  IC50: > 20000 nM
[26]
  microsomal CLint at 1 µM: < 10 µL/min/mg
[27]
  fraction unbound at 6 h: 0.13
[28]
  solubility kinetic: > 200 µM
[29]
  IC50: 8500 nM
[30]
  solubility thermodynamic: 628 µg/mL (≈ 1840 µM)
[31]
  bioavailability: 39%
Mus musculus [32]
  Activity: Non-Toxic
[33]
  bioavailability: 25%
Mus musculus [34]
  inhibition: Active
[35]
  T/C: 57%
[36]
  inhibition: > 50%
[37]
  CL: 34.6%
[38]
  CL: 53.8%
[39]
  IC50: 9 nM
[40]
  Vd: 1.47 L/kg
[41]
  Papp A→B at 2 h, 1 µM: 44 ×10⁻⁶ cm/s
[42]
  solubility thermodynamic: 836 µg/mL (≈ 2450 µM)
[43]
  clearance: 22.8 mL/min/kg
